From ChEMBL document CHEMBL1140092, “New chimeric antimalarials with 4-aminoquinoline moiety linked to a tetraoxane skeleton” (J Med Chem, 2008) come the findings set out here.

Series [1] relates to Plasmodium falciparum. The series can be described thus: Antimalarial activity against chloroquine-resistant, mefloquine-susceptible Plasmodium falciparum W2. It is filed as functional, organism-based. Summed up:
(§1)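 In vitro blood-stage assay with P. falciparum clones: D6 (Sierra I/UNC isolate), W2 (Indochina I isolate) and TM91C235 (Southeast Asian isolate). Activity was expressed as IC90.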

Series [2] concerns Mycobacterium tuberculosis. The experiment in a line: Antitubercular activity against Mycobacterium tuberculosis H37Rv at 6.26 ug/ml by alamar blue assay. It is filed as functional. Summed up:
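Screened against M. tuberculosis H37Rv at TAACF by Alamar blue assay at a cutoff of 6.26 µg/mL. Active was defined as >90% inhibition.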

The test system of series [3] is Plasmodium falciparum. The experiment in a line: Antimalarial activity against chloroquine-sensitive Plasmodium falciparum D6. It is filed as functional, organism-based. Summed up:
as §1

Series [4] relates to Mycobacterium tuberculosis. The experiment in a line: Antitubercular activity against Mycobacterium tuberculosis H37Rv by microplate alamar blue assay. It is filed as functional. Summed up:
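M. tuberculosis H37Rv was tested at TAACF by microplate Alamar blue assay (MABA). Inhibitory activity was reported as IC90.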

Series [5] relates to Plasmodium falciparum. The experiment in a line: Antimalarial activity against multidrug-resistant Plasmodium falciparum TM91C235. It is filed as functional, organism-based. The procedure, abridged:
as §1

Series [6] concerns Plasmodium berghei. The series can be described thus: Antimalarial activity against Plasmodium berghei KBG173 infected ICR mice (Mus musculus) at 320 mg/kg/day peroral dose from day 3 post infection at day 31 by modified Thompson test. It is filed as functional, organism-based. Summed up:
(§2)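 Modified Thompson test in groups of five ICR mice. Mice were inoculated ip with P. berghei KBG 173-infected erythrocytes on day 0. Compound was suspended in 0.5% hydroxyethylcellulose-0.1% Tween 80 and given orally once daily on days 3-5. Blood smears were read on days 6-31. Cure was defined as alive on day 31 with no parasites in a blood film. Necropsy followed.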

Series [7] has as its system Plasmodium berghei. The series can be described thus: Antimalarial activity against Plasmodium berghei KBG173 infected ICR mice (Mus musculus) assessed at 20 mg/kg/day peroral dose from days 3 to 5 post infection. It is filed as functional. The conditions noted are these: route oral. Summed up:
as §2

Series [8] deals with Plasmodium berghei. The experiment in a line: Antimalarial activity against Plasmodium berghei KBG173 infected ICR mice (Mus musculus) at 320 mg/kg/day peroral dose from days 3 to 5 post infection. It is filed as functional. The conditions noted are these: route oral. The procedure, abridged:
as §2

Series [9] concerns Plasmodium berghei. The experiment in a line: Antimalarial activity against Plasmodium berghei KBG173 infected ICR mice (Mus musculus) at 20 mg/kg/day peroral dose from day 3 post infection at day 31 by modified Thompson test. It is filed as functional, organism-based. Summed up: as §2
For series [10], the system named is Mus musculus. The series can be described thus: Toxicity in Plasmodium berghei KBG173-infected ICR mice (Mus musculus) at 960 mg/kg, perorally for 3 days. It is filed as organism-based. Details: dose 960 mg/kg, route oral. The note with it: in vivo, po, 72 h. The procedure, abridged: (§3)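 Orally dosed, P. berghei KBG 173-infected ICR mice in groups of five received compound suspended in 0.5% hydroxyethylcellulose-0.1% Tween 80 once daily for three consecutive days. Doses went up to 960 mg/kg. Toxicity was judged by survival and by gross lesions at necropsy.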

Series [11] can be described thus: Toxicity in Plasmodium berghei KBG173-infected perorally dosed ICR mice (Mus musculus) assessed as maximum tolerated dose. The conditions noted are these: in vivo, po. It is filed as organism-based. The procedure, abridged:
as §3

In series [12] the test system is Plasmodium berghei. The series can be described thus: Antimalarial activity against Plasmodium berghei KBG173 infected ICR mice (Mus musculus) assessed at 80 mg/kg/day peroral dose from days 3 to 5 post infection. It is filed as functional. The note with it: route oral. The procedure, abridged: as §2
Series [13] is described as follows: Metabolic stability in mouse liver microsomes assessed as half life. It is filed as ADME, Microsome.
A short description of series [14]: Metabolic stability in human liver microsomes assessed as half life. It is filed as ADME, Microsome.

The source made the active and inactive calls.

`CC(=O)O[C@H]1C[C@H]2[C@@H]([C@H](OC(C)=O)C[C@@H]3CC4(CC[C@@]32C)OOC2(CCCCC2)OO4)[C@@H]2CC[C@H]([C@H](C)CCCNCCNc3ccnc4cc(Cl)ccc34)[C@@]12C`: the results for the IC50 in [1], in [3] and in [5] were 22.9 nM, 33.5 nM and 30.2 nM, respectively. In addition, the IC90 was 30.3 nM in [1], 103 nM in [3], 330 nM in series [4] and 160 nM in series [5]. In series [2], the inhibition at 6.26 µg/mL is > 90%.
Regarding `Clc1ccc2c(NCCNCC3CCC4(CC3)OOC3(CCCCC3)OO4)ccnc2c1`, the outcome in series [6] was Active. Besides, the IC50 came out at 5.76 nM in series [1], 9.05 nM in [3] and 9.9 nM in [5]. The concentration for an effect of 90% (IC90) in series [1] is 12.4 nM; in series [3] it was 18.2 nM; in series [4] it was < 430 nM; in series [5] it was 18.3 nM. In addition, the values for the Survival in series [7], in series [8] and in series [12] were 15.8 days, >31 days and 26.4 days, respectively. In [9], the result was inactive. Also, in [2], the inhibition at 6.26 µg/mL was > 90%. Moreover, the Activity result in [10] is recorded as “Non-toxic”. For the same compound, the MTD in series [11] was > 960 mg/kg.
For the compound `CCN(CC)CCCC(C)Nc1ccnc2cc(Cl)ccc12` (configuration not stated) [CHLOROQUINE], the IC90 came out at 640 nM in [1], 15.9 nM in [3] and 264 nM in series [5].
Turning to `O=C(NCCNc1ccnc2cc(Cl)ccc12)C1CCC2(CC1)OOC1(CCCCC1)OO2`, the result in [6] was Active. In addition, the IC50 in series [1] was found to be 2 nM; in series [3] it was 2.33 nM; in [5], 3.7 nM. The IC90 worked out at 2.26 nM in series [1], 3.75 nM in series [3] and 7.38 nM in series [5]. Further, the half-life in [13] and in [14] was > 1 h throughout. Also, the Survival was 14.2 days in [7], >31 days in [8] and 26.2 days in series [12]. Further, the result in series [9] was inactive. The inhibition at 6.26 µg/mL in [2] was > 90%. Besides, in series [10], the Activity entry is “Non-toxic”. The MTD in series [11] is > 960 mg/kg.
`OC(c1cc(C(F)(F)F)nc2c(C(F)(F)F)cccc12)C1CCCCN1` (configuration not stated) [MEFLOQUINE]: the IC50 in series [1] is 5.35 nM; in series [3], 19 nM; in [5], 47.5 nM. For the same compound, the IC90 in series [1] is 18.6 nM; in [3], 44.8 nM; in [5], 153 nM.
Take `CC(=O)O[C@H]1C[C@H]2[C@@H]([C@H](OC(C)=O)C[C@@H]3CC4(CC[C@@]32C)OOC2(CCCCC2)OO4)[C@@H]2CC[C@H]([C@H](C)CCC(=O)NCCNc3ccnc4cc(Cl)ccc34)[C@@]12C`: the 50% inhibitory concentration (IC50) in series [1] turned out to be 4.47 nM; in series [3] it was 6.53 nM; in series [5], 8.54 nM. The IC90 in series [1] came to 10.7 nM; in series [3], 10.6 nM; in [4], 400 nM; in series [5], 17.2 nM. The inhibition at 6.26 µg/mL in series [2] was > 90%.
For the compound `C[C@@H]1CC[C@H]2[C@@H](C)C(=O)O[C@@H]3O[C@@]4(C)CC[C@@H]1[C@]32OO4` [ARTEMISININ], the IC50 turned out to be 6.7 nM in series [1], 9 nM in [3] and 13 nM in [5]. Further, the figures for the IC90 in [1], in series [3] and in series [5] were 11.5 nM, 12.8 nM and 17.4 nM, respectively.
